From ChEMBL document CHEMBL1139315, “Search for new pharmacophores for antimalarial activity. Part II: synthesis and antimalarial activity of new 6-ureido-4-anilinoquinazolines” (Bioorg Med Chem, 2009) come the findings set out here.

Data set [1] concerns Plasmodium falciparum. In words: Antimalarial activity as schizonticidal activity after 48 hrs against chloroquine-sensitive Plasmodium falciparum 3D7. Type of data set: functional. As to conditions: 3D7, 48 h. The gist of the method: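 3D7 ring stages synchronized with 5% sorbitol; 3% cell suspension at 1% parasitaemia added to duplicate wells of diluted compound (DMSO stock 5 mg/mL, diluted in RPMI). Incubated at 37 °C under CO2 for more than 40 h. Giemsa-stained thin smears counted by light microscopy; MIC = lowest concentration giving 100% inhibition of schizont maturation against untreated control.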

Data set [2] concerns Plasmodium yoelii nigeriensis. Description: (§1) Antimalarial activity as reduced parasitaemia against Plasmodium yoelii nigeriensis MDR infected Swiss mice (Mus musculus) at 100 mg/kg peroral dose […]. Type of data set: functional. As to conditions: route oral. Details: scale not given: the % may be the effect or the level left. The gist of the method: (§2)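 Swiss mice (25 g, either sex), five per group, infected with 1 × 10^6 parasitized cells on day 0. Aqueous suspension given orally from day 0 to day 4; vehicle-only group as control. Parasitaemia read from tail-vein thin blood smears, reported as mean % parasitaemia on day 4 and day 7.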

In a further data set the test system is Plasmodium yoelii. Description: Antimalarial activity as reduced parasitaemia against chloroquine-resistant Plasmodium yoelii infected Swiss mice (Mus musculus) at 100 mg/kg peroral dose for 4 days. Details: scale not given: the % may be the effect or the level left. Type of data set: functional. As to conditions: route oral.
The test system of data set [3] is Plasmodium yoelii nigeriensis. Description: Antimalarial activity as reduced parasitaemia against Plasmodium yoelii nigeriensis MDR infected Swiss mice (Mus musculus) at 100 mg/kg peroral dose for 4 days. Type of data set: functional. As to conditions: route oral. Details: scale not given: the % may be the effect or the level left. The gist of the method: as §2

A short description of data set [4]: Selectivity index, ratio of CC50 for african green monkey (Cercopithecus aethiops) Vero C1008 cells to IC50 for chloroquine-sensitive Plasmodium falciparum 3D7. Type of data set: functional. In short, it runs like this:
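Vero C1008 cells exposed to serially diluted compound, highest 100 µg/mL, for 72 h; MTT read-out; CC50 = concentration killing 50% of cells. SI = CC50/IC50, with IC50 from the SYBR Green I assay on 3D7.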

In data set [5] the test system is Plasmodium falciparum. In words: Antimalarial activity after 72 hrs against chloroquine-sensitive Plasmodium falciparum 3D7 infected erythrocytes by MSF assay. Type of data set: functional, organism-based. As to conditions: 3D7, 72 h. The gist of the method:
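P. falciparum 3D7 kept in RPMI with gentamicin 40 µg/mL, Fungizone 0.25 µg/mL and 10% FBS (pH 7.2) at 37 °C under CO2. Twofold serial dilutions over seven concentrations, top 10–500 ng/mL, duplicate wells; 2.5% haematocrit, 0.5% parasitaemia; 72 h. SYBR Green I in lysis buffer (Tris pH 7.5, EDTA, saponin, Triton X-100), 1 h at room temperature, fluorescence read; IC50 by logit regression.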

The subject of a further data set is Mus musculus. Description: Toxicity against Plasmodium yoelii nigeriensis MDR infected Swiss mice (Mus musculus) assessed as death at 100 mg/kg, perorally. Type of data set: organism-based. Details: dose 100 mg/kg, route oral. As to conditions: in vivo, po.
Data set [6] has as its system Plasmodium yoelii nigeriensis. Described as §1. Type of data set: functional. Details: scale not given: the % may be the effect or the level left. As to conditions: route oral. The gist of the method: as §2
The source holds these as a separate data set.

Each structure is given as a SMILES string. Values after ≈ are worked out from the molar mass of the structure shown.

As usually defined, the MIC is the lowest concentration found to suppress growth. `O=C(Nc1ccc(Cl)cc1)Nc1ccc2ncnc(Nc3ccc(F)cc3)c2c1` registered an MIC against Plasmodium falciparum [1] of 0.5 µg/mL (≈ 1.23 µM). The Activity turned out to be 9.38% in data set [2] and 1.18% in the data set on Plasmodium yoelii.
Compound `Cc1ccc(NC(=O)Nc2ccc3ncnc(Nc4ccc(F)cc4)c3c2)cc1Cl` had an MIC against Plasmodium falciparum [1] of 0.5 µg/mL (≈ 1.19 µM). Moreover, the Activity turned out to be 4.06% in data set [2] and 2.8% with Plasmodium yoelii.
In general, IC50 refers to the concentration that gives 50% inhibition. Consider `COc1ccc(Nc2ncnc3ccc(NC(=O)Nc4cc(Cl)cc(Cl)c4)cc23)cc1OC`, for which, in the data set with Plasmodium falciparum [1], the MIC came to 0.25 µg/mL (≈ 0.516 µM). Moreover, the Activity came to 10.75% in data set [2] and 23.7% in data set [3]. Also, the “Ratio CC50/IC50” value in data set [4] is recorded as 36.1. Besides, it took 0.0832 µg/mL (≈ 0.172 µM) to reach half-maximal inhibition with Plasmodium falciparum [5] (IC50).
In the data set on Plasmodium falciparum [1], `O=C(Nc1ccc(Br)cc1)Nc1ccc2ncnc(Nc3cccc(C(F)(F)F)c3)c2c1` showed a minimum inhibitory concentration (MIC) of 2 µg/mL (≈ 3.98 µM). Besides, the results for the Activity (in data set [3]; in the data set with Mus musculus) were 50.4% and “Toxic”, respectively.
On to `COc1ccc(Nc2ncnc3ccc(NC(=O)Nc4ccc(Cl)c(C(F)(F)F)c4)cc23)cc1OC`, for which, in the data set with Plasmodium falciparum [1], it took 0.25 µg/mL (≈ 0.483 µM) to inhibit growth (MIC). Further, the results for the Activity in data set [2], in data set [6] and in data set [3] were 0.49%, 99% and 0%, respectively. In data set [4], the “Ratio CC50/IC50” value amounted to 345.8. For the same compound, the IC50 in the data set with Plasmodium falciparum [5] was 0.0182 µg/mL (≈ 0.0351 µM).
Turning to `Cc1ccc(Nc2ncnc3ccc(NC(=O)Nc4ccc(C)c(Cl)c4)cc23)cc1`, inhibition of growth against Plasmodium falciparum [1] (MIC) required 0.5 µg/mL (≈ 1.2 µM). For the same compound, the Activity was determined as 10.82% in data set [2] and 3.38% in the data set with Plasmodium yoelii.
In the data set with Plasmodium falciparum [1], `N#Cc1cccc(NC(=O)Nc2ccc3ncnc(Nc4cccc(F)c4)c3c2)c1` yielded an MIC of 0.5 µg/mL (≈ 1.26 µM). Also, the Activity is 46.4% in data set [3] and “Toxic” in the data set on Mus musculus.
Take `O=C(Nc1ccc(Cl)cc1)Nc1ccc2ncnc(Nc3cccc(F)c3)c2c1`: in the data set with Plasmodium falciparum [1], it took 0.5 µg/mL (≈ 1.23 µM) to inhibit growth (MIC). In addition, the Activity in data set [2] worked out at 0.03%; in data set [6] it was 99%; in data set [3], 0%.
Consider `COc1ccc(Nc2ncnc3ccc(NC(=O)Nc4ccc(Cl)c(Cl)c4)cc23)cc1OC`, for which, in the data set with Plasmodium falciparum [1], the lowest concentration to inhibit growth (MIC) was 0.25 µg/mL (≈ 0.516 µM). Further, the Activity in data set [2] worked out at 14%; in data set [3], 41%. In addition, the “Ratio CC50/IC50” value in data set [4] was determined as 74.5. Besides, the IC50 in the data set on Plasmodium falciparum [5] was found to be 0.0807 µg/mL (≈ 0.167 µM).
